The structures appear in SMILES notation. Active and inactive are the calls of the source. No cut-off for these calls is given here.

The target in assay [1] is T1, Prostaglandin G/H synthase 1 (Mus musculus) (UniProt P22437).
T1 sequence (whole entry): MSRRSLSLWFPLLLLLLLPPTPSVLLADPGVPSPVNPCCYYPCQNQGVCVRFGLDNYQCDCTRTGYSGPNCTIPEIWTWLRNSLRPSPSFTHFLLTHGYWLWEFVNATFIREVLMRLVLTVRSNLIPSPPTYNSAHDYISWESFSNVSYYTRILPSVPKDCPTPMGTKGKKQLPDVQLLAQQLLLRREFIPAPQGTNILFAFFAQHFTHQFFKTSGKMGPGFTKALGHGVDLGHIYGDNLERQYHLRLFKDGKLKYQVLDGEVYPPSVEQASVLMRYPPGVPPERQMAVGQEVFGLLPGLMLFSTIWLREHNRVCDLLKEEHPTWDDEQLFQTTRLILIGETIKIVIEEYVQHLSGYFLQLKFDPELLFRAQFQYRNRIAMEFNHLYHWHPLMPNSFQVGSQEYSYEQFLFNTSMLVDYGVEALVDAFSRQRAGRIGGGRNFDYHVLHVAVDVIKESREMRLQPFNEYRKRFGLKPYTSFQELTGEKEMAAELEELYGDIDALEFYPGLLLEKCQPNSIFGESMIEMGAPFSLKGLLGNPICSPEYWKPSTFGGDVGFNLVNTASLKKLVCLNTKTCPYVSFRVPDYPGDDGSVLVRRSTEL
The assay is described as follows: Activity at COX1 assessed as inhibition of arachidonic acid-induced PGE2 production in J774 cells at 10 uM. The assay is classed as cell-based. In a few lines:
(§1)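 Murine J774 macrophages were grown in DMEM with 10% FBS, adhered for 2 h at 37 °C, then switched to serum-free medium. Cells were pretreated with compound (0.01-100 µM, ethanol vehicle) for 15 min, then given 15 µM arachidonic acid for 30 min at 37 °C. Supernatant PGE2 was measured by radioimmunoassay. Triplicate wells; % inhibition vs control, mean of three experiments.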

The target of assay [2] is T1, Prostaglandin G/H synthase 1 (Mus musculus). The assay is described as follows: Activity at COX1 assessed as inhibition of arachidonic acid-induced PGE2 production in J774 cells. The assay is classed as cell-based. A digest of the protocol: as §1
In assay [3] the test system is Mus musculus. The experiment in a line: Antiinflammatory activity in carrageenan-induced mouse paw edema. The assay is classed as functional, organism-based. A digest of the protocol: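 Mice (18-20 g), lightly anesthetized with enflurane, were dosed 1 h before subplantar 1% carrageenan in the left footpad. Paw volume was read by hydroplethysmometer before injection and at 2, 4, 6, 24, 48 and 72 h. Edema was taken as the increase over basal volume.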
(In general: Carrageenan injected into the paw causes an acute inflammation.)

The next assay deals with Rattus norvegicus. The assay is described as follows: Gastric damage in rat at 100 mg/kg, po by GI damage assay. The assay is classed as functional. In a few lines: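 Rats (120-140 g) were fasted 18 h with water allowed, then dosed orally at 100 mg/kg; a vehicle group was included, six rats per group. After 5 h, stomachs were excised under pentobarbital. A blinded observer summed lesion lengths in mm per stomach. Analysis: Kruskal-Wallis with Dunn's post-test.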

For assay [4], the target named is T1, Prostaglandin G/H synthase 1 (Mus musculus). The experiment in a line: Activity at COX1 assessed as inhibition of arachidonic acid-induced PGE2 production in J774 cells at 100 uM. The assay is classed as cell-based. A digest of the protocol: as §1
Assay [5] shares this target. The assay is described as follows: Activity at COX1 assessed as inhibition of arachidonic acid-induced PGE2 production in J774 cells at 0.1 uM. The assay is classed as cell-based. A digest of the protocol:
as §1

Assay [6] has the same target. The assay is described as follows: Activity at COX1 assessed as inhibition of arachidonic acid-induced PGE2 production in J774 cells at 0.01 uM. The assay is classed as cell-based. A digest of the protocol: as §1
The target is the same in assay [7]. The assay is described as follows: Activity at COX1 assessed as inhibition of arachidonic acid-induced PGE2 production in J774 cells at 1 uM. The assay is classed as cell-based. A digest of the protocol:
as §1

Assay [8] concerns the target T2, Prostaglandin G/H synthase 2 (Mus musculus) (UniProt Q05769).
T2 sequence (whole entry): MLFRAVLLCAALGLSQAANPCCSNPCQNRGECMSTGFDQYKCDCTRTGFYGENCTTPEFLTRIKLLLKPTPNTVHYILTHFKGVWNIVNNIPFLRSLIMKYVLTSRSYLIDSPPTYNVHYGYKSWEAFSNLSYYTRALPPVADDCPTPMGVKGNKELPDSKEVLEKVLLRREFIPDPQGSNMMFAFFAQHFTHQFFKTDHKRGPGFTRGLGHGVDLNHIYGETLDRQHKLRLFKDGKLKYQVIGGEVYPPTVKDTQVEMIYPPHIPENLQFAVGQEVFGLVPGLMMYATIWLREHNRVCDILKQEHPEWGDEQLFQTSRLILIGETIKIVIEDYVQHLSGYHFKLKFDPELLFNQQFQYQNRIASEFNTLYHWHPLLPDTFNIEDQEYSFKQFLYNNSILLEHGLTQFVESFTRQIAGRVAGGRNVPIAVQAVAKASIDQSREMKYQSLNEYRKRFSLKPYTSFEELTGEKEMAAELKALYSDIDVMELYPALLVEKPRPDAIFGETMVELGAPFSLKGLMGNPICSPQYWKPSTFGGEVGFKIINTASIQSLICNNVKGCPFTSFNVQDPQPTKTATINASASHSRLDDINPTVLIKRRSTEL
The assay is described as follows: Activity at COX2 assessed as inhibition of arachidonic acid-induced PGE2 production in LPS-stimulated J774 cells at 100 uM. The assay is classed as cell-based. In a few lines: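 J774 cells were induced with S. typhosa LPS (10 µg/mL, 24 h) to express COX-2. Medium was replaced with fresh medium holding 15 µM arachidonic acid, with or without compound (0.01-100 µM, ethanol vehicle), for 30 min at 37 °C. Supernatant PGE2 was measured by radioimmunoassay. Triplicate wells; % inhibition vs control, mean of three experiments.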

The species entered for assay [9] is Mus musculus. The assay is described as follows: Analgesic activity in mouse by formalin paw licking assay at 0-15 mins. The assay is classed as functional, organism-based. In a few lines: (§2)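 Mice (18-20 g) were dosed 1 h before intraplantar 5% formalin (10 µL), given under light enflurane anesthesia. A blinded observer scored paw licking in two phases: 0-15 min and 15-45 min.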

For assay [10], the species on record is Mus musculus. The assay is described as follows: Analgesic activity in Swiss mouse by acetic acid-induced writhing test. The assay is classed as functional, organism-based. A digest of the protocol: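 Male mice (25-30 g) received 0.6% acetic acid intraperitoneally and were caged singly. Writhes were counted over 15 min, starting from the first writhing movement.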
Background: An intraperitoneal irritant provokes the stretching counted in writhing tests.

For assay [11], the species on record is Mus musculus. The assay is described as follows: Analgesic activity in mouse by formalin paw licking assay at 15-45 mins. The assay is classed as functional, organism-based. In a few lines: as §2

Consider `COc1ccc2c(c1)c(CC(=O)O)c(C)n2C(=O)c1ccc(Cl)cc1` [INDOMETHACIN], for which the inhibition in assay [1] was determined as 75%; in assay [4] it was 88%. In addition, the Activity result in [2] was “Dose-dependent effect”; with Rattus norvegicus, 50 mm. Further, the outcome with Mus musculus [3] was Active.

Take `CCOC(=O)Cc1c(C)n(C2CCN(C)CC2)c2ccc(OC(C)=O)cc12`: the result in [1], in [5], in assay [6], in assay [7] and in assay [4] was inactive.

Take `CCOC(=O)Cc1c(C)n(C2CCN(C)CC2)c2ccc(OC)cc12`: the inhibition amounted to 37% in assay [1], 24% in assay [8] and 58% in assay [4]. Also, the results for the Activity entry (in assay [2]; in the assay listed under Mus musculus [10]; in the assay with Rattus norvegicus) were “Dose-dependent effect”, “Dose-dependent effect” and 0.6 mm, respectively. Also, the outcome in the assay with Mus musculus [3] and in the assay filed under Mus musculus [11] was Active. Further, the result in the assay listed under Mus musculus [9] was inactive.

In the case of `COc1ccc2c(c1)c(CC(=O)O)c(C)n2C1CCN(C)CC1`, the inhibition came to 57% in [1] and 64% in assay [4]. For the same compound, the Activity result (in assay [2]; in the assay listed under Mus musculus [10]) was “Dose-dependent effect” in each case. In addition, the outcome in the assay with Mus musculus [3] and in the assay listed under Mus musculus [11] was Active. Also, the outcome in the assay filed under Mus musculus [9] and in the assay with Rattus norvegicus was inactive.

On to `Cc1c(CC(=O)O)c2cc(O)ccc2n1C1CCN(C)CC1`, for which the result in [1], in [5], in assay [6], in assay [7] and in [4] was inactive.

In general, inhibition refers to the percentage by which the read-out fell short of the control.

The values above are taken from ChEMBL document CHEMBL1138850, “Synthesis of 2-methyl-3-indolylacetic derivatives as anti-inflammatory agents that inhibit preferentially cyclooxygenase 1 without gastric damage” (2006).
